{"source": "ChEMBL document CHEMBL1122145", "about": "“Prostaglandins and congeners, 29. (16RS)-(+/-)-15-Deoxy-16-hydroxy-16-vinyl-prostaglandin E2, an orally and transdermally active hypotensive agent of prolonged duration” (1982)", "format_in_all_cases": "functional", "key": {"[1]": {"system": "Rattus norvegicus", "experiment": "Intravenous antihypertensive effect in conscious, spontaneously hypertensive rats, Duration of action was determined at a compound dose of 10 ug/kg; 30-45"}, "[2]": {"system": "Rattus norvegicus", "experiment": "Intravenous antihypertensive effect in conscious, spontaneously hypertensive rats, Duration of action was determined at a compound dose of 100 ug/kg"}, "[3]": {"system": "Rattus norvegicus", "experiment": "Intravenous antihypertensive effect in conscious, spontaneously hypertensive rats, Duration of action was determined at a compound dose of 30 ug/kg; 45-50"}, "[4]": {"system": "Rattus norvegicus", "experiment": "Intravenous antihypertensive effect in conscious, spontaneously hypertensive rats a dose of 10 ug/kg", "in_short": "(§1)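 Male Okamoto spontaneously hypertensive rats (about 300 ± 20 g), restrained supine. The iliac artery was cannulated to a pressure recorder. After a stabilization period, the sodium salt was injected into the lateral caudal vein: acid dissolved in absolute ethanol, neutralized with 0.6 M NaHCO3, diluted in saline. Maximum fall in mean arterial blood pressure (mmHg), mean of two experiments.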"}, "[5]": {"system": "Rattus norvegicus", "experiment": "Intravenous antihypertensive effect in conscious, spontaneously hypertensive rats a dose of 100 ug/kg", "in_short": "as §1"}, "[6]": {"system": "Rattus norvegicus", "experiment": "Intravenous antihypertensive effect in conscious, spontaneously hypertensive rats a dose of 30 ug/kg", "in_short": "as §1"}, "[7]": {"system": "Rattus norvegicus", "experiment": "Intravenous antihypertensive effect in conscious, spontaneously hypertensive rats, Duration of action was determined at a compound dose of 10 ug/kg"}, "[8]": {"system": "Rattus norvegicus", "experiment": "Intravenous, antihypertensive effect in conscious, spontaneously hypertensive rats, Duration of action was determined at a compound dose of 100 ug/kg; 10-20"}, "[9]": {"system": "Rattus norvegicus", "experiment": "Intravenous, antihypertensive effect in conscious, spontaneously hypertensive rats, Duration of action was determined at a compound dose of 30 ug/kg"}, "[10]": {"system": "Rattus norvegicus", "experiment": "Intravenous, antihypertensive effect in conscious, spontaneously hypertensive rats, Duration of action was determined at a compound dose of 300 ug/kg; 25-30"}, "[11]": {"system": "Rattus norvegicus", "experiment": "Intravenous, antihypertensive effect in conscious, spontaneously hypertensive rats, Duration of action was determined at a compound dose of 500 ug/kg; 25-30"}, "[12]": {"system": "Rattus norvegicus", "experiment": "Intravenous antihypertensive effect in conscious, spontaneously hypertensive rats a dose of 300 ug/kg", "in_short": "as §1"}, "[13]": {"system": "Rattus norvegicus", "experiment": "Intravenous antihypertensive effect in conscious, spontaneously hypertensive rats a dose of 500 ug/kg", "in_short": "as §1"}}}
{"smiles": "C=CC(O)(C/C=C/C1[C@H](O)CC(=O)[C@@H]1C/C=C/CCCC(=O)O)CCCC", "note": "(stereo partly specified)", "values": [{"measurement": "Duration", "setting": "[1]", "value": 30, "unit": "min"}, {"measurement": "Duration", "setting": "[2]", "value": ">200", "unit": "min"}, {"measurement": "Duration", "setting": "[3]", "value": 45, "unit": "min"}, {"measurement": "Max lowering MABP", "setting": "[4]", "value": 30, "unit": "mmHg"}, {"measurement": "Max lowering MABP", "setting": "[5]", "value": 65, "unit": "mmHg"}, {"measurement": "Max lowering MABP", "setting": "[6]", "value": 55, "unit": "mmHg"}]}
{"smiles": "CCCCC[C@H](O)/C=C/[C@H]1[C@H](O)CC(=O)[C@@H]1C/C=C\\CCCC(=O)O", "note": "[DINOPROSTONE]", "values": [{"measurement": "Duration", "setting": "[7]", "value": "<5", "unit": "min"}, {"measurement": "Duration", "setting": "[8]", "value": 10, "unit": "min"}, {"measurement": "Duration", "setting": "[9]", "value": "<5", "unit": "min"}, {"measurement": "Duration", "setting": "[10]", "value": 25, "unit": "min"}, {"measurement": "Duration", "setting": "[11]", "value": 25, "unit": "min"}, {"measurement": "Max lowering MABP", "setting": "[4]", "value": 60, "unit": "mmHg"}, {"measurement": "Max lowering MABP", "setting": "[5]", "value": 72, "unit": "mmHg"}, {"measurement": "Max lowering MABP", "setting": "[6]", "value": 72, "unit": "mmHg"}, {"measurement": "Max lowering MABP", "setting": "[12]", "value": 70, "unit": "mmHg"}, {"measurement": "Max lowering MABP", "setting": "[13]", "value": 50, "unit": "mmHg"}]}
